# From ChEMBL document CHEMBL5329191, “Optimization of the 2-arylquinazoline-4(3H)one scaffold for a selective and potent antitrypanosomal agent: modulation of the mechanism of action through chemical functionalization” (RSC Med Chem, 2023)
# Calls of active or inactive are those of the source. The rule behind the calls is not given here.
# Assays:
# [1] = Cytotoxicity against mouse J774.1 cells; assay type: toxicity, cell-based
# In short: (§1)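 Cytotoxicity (CC50) was measured on murine J774.1A macrophages. Selectivity index is CC50 divided by parasite IC50 (promastigote, epimastigote or axenic amastigote). Values are the mean of three independent experiments.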
# Leishmania infantum [2] = assay: Antileishmanial activity against Leishmania infantum axenic amastigotes; assay type: functional, organism-based
# Trypanosoma cruzi [3] = assay: Antitrypanosomal activity against of Trypanosoma cruzi epimastigotes; assay type: functional, organism-based
# [4] = Selectivity index, ratio of CC50 for mouse J774.1 cells to IC50 for Trypanosoma cruzi epimastigotes; assay type: toxicity; details: read-out: Ratio CC50/IC50; in short: as §1
# Leishmania infantum [5] = assay: Induction of ROS production in Leishmania infantum promastigotes in presence of Cu2+; assay type: functional, organism-based
# In short: (§2)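 Oxidative stress in parasite cultures was read fluorometrically with the 2,7-dichlorodihydrofluorescein diacetate (DCFH-DA) probe against a negative-control culture, and was also run with metal cations present.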
# Leishmania infantum [6] = assay: Antileishmanial activity against Leishmania infantum promastigotes assessed as decrease in IC50 in presence of iron(III); assay type: functional, organism-based
# In short: (§3)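 Parasite proliferation was run in the presence of copper(II), iron(III) or zinc(II) salts, each at 1 μM.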
# Trypanosoma cruzi [7] = assay: […] activity against Trypanosoma cruzi epimastigotes assessed as change in parasites in presence of zinc(II); assay type: functional, organism-based; in short: as §3
# [8] = Selectivity index, ratio of CC50 for mouse J774.1 cells to IC50 for Leishmania infantum amastigotes; assay type: toxicity; details: read-out: Ratio CC50/IC50; in short: as §1
# Trypanosoma cruzi [9] = assay: Induction of ROS production in Trypanosoma cruzi epimastigotes in presence of Fe3+; assay type: functional, organism-based; in short: as §2
# Leishmania infantum [10] = assay: Antileishmanial activity against Leishmania infantum promastigotes assessed as decrease in IC50 in presence of zinc(II); assay type: functional, organism-based; in short: as §3
# Leishmania infantum [11] = assay: Antileishmanial activity against Leishmania infantum promastigotes assessed as decrease in IC50 in presence of copper(II); assay type: functional, organism-based; in short: as §3
# Trypanosoma cruzi [12] = assay: Induction of ROS production in Trypanosoma cruzi epimastigotes in presence of Zn2+; assay type: functional, organism-based; in short: as §2
# [13] = Solubility of the compound by UV-Vis spectroscopy; assay type: physicochemical
# In short: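 Solubility in μM was determined by UV-Vis spectroscopy.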
# [14] = Selectivity index, ratio of CC50 for mouse J774.1 cells to IC50 for Leishmania infantum promastigotes; assay type: toxicity; details: read-out: Ratio CC50/IC50; in short: as §1
# Trypanosoma cruzi [15] = assay: […] activity against Trypanosoma cruzi epimastigotes assessed as change in parasites in presence of iron(III); assay type: functional, organism-based; in short: as §3
# Leishmania infantum [16] = assay: Induction of ROS production in Leishmania infantum promastigotes in presence of Fe3+; assay type: functional, organism-based; in short: as §2
# Trypanosoma cruzi [17] = assay: Induction of ROS production in Trypanosoma cruzi epimastigotes in presence of Cu2+; assay type: functional, organism-based; in short: as §2
# Trypanosoma cruzi [18] = assay: […] activity against Trypanosoma cruzi epimastigotes assessed as change in parasites in presence of copper(II); assay type: functional, organism-based; in short: as §3
# Leishmania infantum [19] = assay: Antileishmanial activity against Leishmania infantum promastigotes; assay type: functional, organism-based
# Leishmania infantum [20] = assay: Induction of ROS production in Leishmania infantum promastigotes in presence of Zn2+; assay type: functional, organism-based; in short: as §2
# Trypanosoma cruzi [21] = assay: Antitrypanosomal activity against of Trypanosoma cruzi epimastigotes at 25 uM; assay type: functional
# [22] = Mutagenicity in Salmonella typhimurium TA98 assessed as number of revertant colonies at 3000 uM by Ames test (reference value: 4); assay type: toxicity; details: salmonella enterica subsp. enterica […]
# In short: (§4)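 Ames reverse-mutation assay in Salmonella typhimurium TA 98. Revertant colonies were counted at five escalating dose levels alongside a zero-dose (spontaneous revertant) negative control and a 4-nitro-o-phenylenediamine positive control. A compound was called mutagenic when revertants exceeded twice the negative control at two consecutive dose levels.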
# Trypanosoma cruzi [23] = assay: Antitrypanosomal activity against of Trypanosoma cruzi epimastigotes assessed as increase in IC50 in presence of FA; assay type: functional
# Leishmania infantum [24] = assay: Antileishmanial activity against Leishmania infantum promastigotes assessed as increase in IC50 in presence of FA; assay type: functional
# Trypanosoma cruzi [25] = assay: Antitrypanosomal activity against of Trypanosoma cruzi epimastigotes in presence of FA; assay type: functional, organism-based
# [26] = Mutagenicity in Salmonella typhimurium TA98 assessed as number of revertant colonies at 1000 uM by Ames test (reference value: 4); assay type: toxicity; details: salmonella enterica subsp. enterica […]; in short: as §4
# [27] = Mutagenicity in Salmonella typhimurium TA98 assessed as number of revertant colonies at 100 uM by Ames test (reference value: 4); assay type: toxicity; details: salmonella enterica subsp. enterica […]; in short: as §4
# [28] = Mutagenicity in Salmonella typhimurium TA98 assessed as number of revertant colonies at 300 uM by Ames test (reference value: 4); assay type: toxicity; details: salmonella enterica subsp. enterica […]; in short: as §4
# [29] = Mutagenicity in Salmonella typhimurium TA98 assessed as number of revertant colonies at 9000 uM by Ames test (reference value: 4); assay type: toxicity; details: salmonella enterica subsp. enterica […]; in short: as §4
# [30] = Mutagenicity in Salmonella typhimurium TA98 assessed as number of revertant colonies at 20 uM by Ames test (reference value: 4); assay type: toxicity; details: salmonella enterica subsp. enterica […]; in short: as §4
compound,measurement,setting,value
O=[N+]([O-])c1ccc(/C=N/N=c2\[nH]c(-c3ccccc3)nc3ccccc23)o1,CC50,[1],15.1 µM
same,IC50,Leishmania infantum [2],0.93 µM
same,IC50,Trypanosoma cruzi [3],0.63 µM
same,selectivity ratio,[4],23.9
same,Activity,Leishmania infantum [5],Active
same,Activity,Leishmania infantum [6],Active
same,Activity,Trypanosoma cruzi [7],inactive
same,selectivity ratio,[8],16.2
same,Activity,Trypanosoma cruzi [9],Active
same,Activity,Leishmania infantum [10],Active
same,Activity,Leishmania infantum [11],Active
same,Activity,Trypanosoma cruzi [12],Active
same,solubility,[13],7.99 µM
same,selectivity ratio,[14],17.1
same,Activity,Trypanosoma cruzi [15],inactive
same,Activity,Leishmania infantum [16],Active
same,Activity,Trypanosoma cruzi [17],Active
same,Activity,Trypanosoma cruzi [18],inactive
same,IC50,Leishmania infantum [19],0.88 µM
same,Activity,Leishmania infantum [20],Active
Cc1ccc(-c2nc3ccccc3/c(=N/N=C/c3ccc([N+](=O)[O-])o3)[nH]2)cc1,IC50,Trypanosoma cruzi [3],> 25 µM
same,solubility,[13],7.23 µM
same,IC50,Leishmania infantum [19],> 25 µM
CCCCCCCCCCCCCCCCOP(=O)([O-])OCC[N+](C)(C)C [MILTEFOSINE],CC50,[1],89.2 µM
same,IC50,Leishmania infantum [2],8.69 µM
same,selectivity ratio,[8],10.1
same,selectivity ratio,[14],8.9
same,IC50,Leishmania infantum [19],10.1 µM
O=c1[nH]c(-c2cccc(Cl)c2)nc2ccccc12,IC50,Trypanosoma cruzi [3],> 25 µM
same,IC50,Leishmania infantum [19],> 25 µM
NNc1nc(-c2cccc(Cl)c2)nc2ccccc12,inhibition at 25 µM,Trypanosoma cruzi [21],38%
same,IC50,Trypanosoma cruzi [3],> 25 µM
same,IC50,Leishmania infantum [19],4.55 µM
O=c1[nH]c(-c2ccc(Br)cc2)nc2ccccc12,IC50,Trypanosoma cruzi [3],19.8 µM
same,IC50,Leishmania infantum [19],6.89 µM
O=[N+]([O-])c1ccc(/C=N/N=c2\[nH]c(-c3ccc(F)cc3)nc3ccccc23)o1,CC50,[1],69.1 µM
same,IC50,Leishmania infantum [2],3.52 µM
same,IC50,Trypanosoma cruzi [3],4.08 µM
same,selectivity ratio,[4],16.8
same,Activity,Leishmania infantum [5],Active
same,Activity,Leishmania infantum [6],Active
same,Activity,Trypanosoma cruzi [7],inactive
same,selectivity ratio,[8],19.6
same,Activity,Trypanosoma cruzi [9],Active
same,Activity,[22],3
same,Activity,Leishmania infantum [10],Active
same,Activity,Leishmania infantum [11],Active
same,Activity,Trypanosoma cruzi [12],Active
same,solubility,[13],5.11 µM
same,selectivity ratio,[14],15.1
same,Activity,Trypanosoma cruzi [23],38%
same,Activity,Leishmania infantum [24],31%
same,Activity,Trypanosoma cruzi [15],inactive
same,IC50,Trypanosoma cruzi [25],6.54 µM
same,Activity,[26],3.5
same,Activity,[27],2
same,Activity,Leishmania infantum [16],Active
same,Activity,[28],2.5
same,Activity,Trypanosoma cruzi [17],Active
same,Activity,Trypanosoma cruzi [18],inactive
same,IC50,Leishmania infantum [19],4.56 µM
same,Activity,Leishmania infantum [20],Active
same,Activity,[29],3
NNc1nc(-c2ccc(F)cc2)nc2ccccc12,IC50,Trypanosoma cruzi [3],17.9 µM
same,IC50,Leishmania infantum [19],5.01 µM
CC1CS(=O)(=O)CCN1/N=C/c1ccc([N+](=O)[O-])o1 (stereo not drawn) [NIFURTIMOX],selectivity ratio,[4],36.3
O=[N+]([O-])c1ccc(/C=N/N=c2\[nH]c(-c3cccc(Br)c3)nc3ccccc23)o1,IC50,Trypanosoma cruzi [3],> 25 µM
same,solubility,[13],5.67 µM
same,IC50,Leishmania infantum [19],> 25 µM
Nc1ccc([N+](=O)[O-])cc1N,Activity,[30],365
O=[N+]([O-])c1ccc(/C=N/N=c2\[nH]c(-c3ccc(Cl)cc3)nc3ccccc23)o1,IC50,Trypanosoma cruzi [3],> 25 µM
same,solubility,[13],3.21 µM
same,IC50,Leishmania infantum [19],> 25 µM
